Data set [1] deals with T1, Multidrug efflux pump subunit AcrB (Escherichia coli (strain K12)) (UniProt P31224).
T1 sequence (whole entry): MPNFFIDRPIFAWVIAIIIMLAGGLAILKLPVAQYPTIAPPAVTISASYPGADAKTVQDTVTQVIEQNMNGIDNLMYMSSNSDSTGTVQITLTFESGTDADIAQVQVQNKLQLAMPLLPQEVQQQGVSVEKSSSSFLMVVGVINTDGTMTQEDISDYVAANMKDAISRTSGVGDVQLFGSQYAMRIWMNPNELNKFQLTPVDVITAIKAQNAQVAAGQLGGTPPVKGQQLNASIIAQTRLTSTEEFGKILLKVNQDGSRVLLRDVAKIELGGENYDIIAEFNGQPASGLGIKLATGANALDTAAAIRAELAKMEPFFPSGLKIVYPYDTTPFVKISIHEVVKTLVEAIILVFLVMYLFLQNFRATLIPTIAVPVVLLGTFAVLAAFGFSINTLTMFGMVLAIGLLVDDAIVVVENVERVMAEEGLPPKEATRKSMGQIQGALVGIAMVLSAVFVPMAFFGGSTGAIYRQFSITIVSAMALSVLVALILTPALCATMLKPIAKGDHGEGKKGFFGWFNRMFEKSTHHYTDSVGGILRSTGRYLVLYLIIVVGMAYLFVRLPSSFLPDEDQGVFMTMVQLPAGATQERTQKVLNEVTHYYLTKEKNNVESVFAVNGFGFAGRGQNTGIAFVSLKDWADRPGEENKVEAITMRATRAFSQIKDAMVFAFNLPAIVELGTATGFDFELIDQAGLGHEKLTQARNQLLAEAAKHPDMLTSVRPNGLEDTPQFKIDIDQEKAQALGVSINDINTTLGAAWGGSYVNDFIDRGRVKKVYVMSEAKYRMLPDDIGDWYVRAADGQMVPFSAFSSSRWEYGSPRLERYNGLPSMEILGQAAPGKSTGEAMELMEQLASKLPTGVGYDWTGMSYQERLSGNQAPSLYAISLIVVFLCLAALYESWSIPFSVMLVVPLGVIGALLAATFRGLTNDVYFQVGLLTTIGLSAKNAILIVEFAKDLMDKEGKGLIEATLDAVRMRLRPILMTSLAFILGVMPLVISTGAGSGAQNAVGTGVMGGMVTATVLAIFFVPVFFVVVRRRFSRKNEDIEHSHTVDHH
The data set can be described thus: Inhibition of AcrB in wild-type drug-resistant Escherichia coli […] assessed as potentiation of tetraphenyl phosphonium chloride-induced antimicrobial activity by measuring tetraphenyl phosphonium chloride MIC at 8 ug/ml by checkerboard titration method (reference value: 1024 ug/ml).

Data set [2] has as its system Escherichia coli. The data set can be described thus: Toxicity against wild-type drug-resistant Escherichia coli […] at 128 ug/ml. It counts as organism-based. To be noted: in vivo. In short, it runs like this:
(§1)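 MIC determination against wild-type resistant E. coli BW25113 and an isogenic acrB-deleted strain; highest concentration tested 128 mg/L.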

The target of data set [3] is T1, Multidrug efflux pump subunit AcrB (Escherichia coli (strain K12)). The data set can be described thus: Inhibition of AcrB in wild-type drug-resistant Escherichia coli […] assessed as potentiation of tetraphenyl phosphonium chloride-induced antimicrobial activity by measuring tetraphenyl phosphonium chloride MIC at 16 ug/ml by checkerboard titration method (reference value: 1024 ug/ml).

In data set [4] the test system is Escherichia coli. The data set can be described thus: Disruption of Escherichia coli inner membrane integrity at 128 ug/ml after 10 mins by DiOC2(3) probe based fluorescence assay. To be noted: in vivo. It counts as ADME, organism-based. An outline of the steps:
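Bacterial suspensions pre-exposed to compound for 10 min, then DiOC2(3) added and fluorescence followed to plateau. Cells re-energized with 0.5% glucose; membrane potential (inside negative) read as fluorescence rise to plateau, then collapsed with the proton ionophore CCCP. Untreated cells run alongside.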

Data set [5] deals with T1, Multidrug efflux pump subunit AcrB (Escherichia coli (strain K12)). The experiment in a line: Inhibition of AcrB in wild-type drug-resistant Escherichia coli […] assessed as potentiation of erythromycin-induced antimicrobial activity by measuring erythromycin MIC at 16 ug/ml by checkerboard titration method (reference value: 64 ug/ml).
Data set [6] has the same target. The data set can be described thus: Inhibition of AcrB in wild-type drug-resistant Escherichia coli […] assessed as potentiation of chloramphenicol-induced antimicrobial activity by measuring chloramphenicol MIC at 8 ug/ml by checkerboard titration method (Rvb =16 ug/ml).
For data set [7] the target is unchanged. The data set can be described thus: Inhibition of AcrB in wild-type drug-resistant Escherichia coli […] assessed as potentiation of erythromycin-induced antimicrobial activity by measuring erythromycin MIC at 128 ug/ml by checkerboard titration method (reference value: 64 ug/ml).
Data set [8] has the same target. The data set can be described thus: Inhibition of AcrB in wild-type drug-resistant Escherichia coli […] assessed as potentiation of levofloxacin-induced antimicrobial activity by measuring levofloxacin MIC at 16 ug/ml by checkerboard titration method (reference value: 0.063 ug/ml).
Data set [9] deals with Escherichia coli. The data set can be described thus: Toxicity against AcrB deficient Escherichia coli AcrB lacking at 128 ug/ml. It counts as organism-based. To be noted: in vivo. An outline of the steps:
as §1

The target in data set [10] is T1, Multidrug efflux pump subunit AcrB (Escherichia coli (strain K12)). The data set can be described thus: Inhibition of AcrB in wild-type drug-resistant Escherichia coli […] assessed as potentiation of erythromycin-induced antimicrobial activity by measuring erythromycin MIC at 64 ug/ml by checkerboard titration method (reference value: 64 ug/ml).
Data set [11] shares this target. The experiment in a line: Inhibition of AcrB in wild-type drug-resistant Escherichia coli […] assessed as potentiation of tetraphenyl phosphonium chloride-induced antimicrobial activity by measuring tetraphenyl phosphonium chloride MIC at 32 ug/ml by checkerboard titration method (reference value: 1024 ug/ml).
The target is the same in data set [12]. The experiment in a line: Inhibition of AcrB in wild-type drug-resistant Escherichia coli […] assessed as potentiation of erythromycin-induced antimicrobial activity by measuring erythromycin MIC at 8 ug/ml by checkerboard titration method (reference value: 64 ug/ml).
The target is the same in data set [13]. The experiment in a line: Inhibition of AcrB in wild-type drug-resistant Escherichia coli […] assessed as potentiation of levofloxacin-induced antimicrobial activity by measuring levofloxacin MIC at 128 ug/ml by checkerboard titration method (reference value: 0.063 ug/ml).
For data set [14] the target is unchanged. The data set can be described thus: Inhibition of AcrB in wild-type drug-resistant Escherichia coli […] assessed as potentiation of tetraphenyl phosphonium chloride-induced antimicrobial activity by measuring tetraphenyl phosphonium chloride MIC at 128 ug/ml by checkerboard titration method (reference value: 1024 ug/ml).
For data set [15] the target is unchanged. The experiment in a line: Inhibition of AcrB in wild-type drug-resistant Escherichia coli […] assessed as potentiation of erythromycin-induced antimicrobial activity by measuring erythromycin MIC at 32 ug/ml by checkerboard titration method (reference value: 64 ug/ml).
Data set [16] shares this target. The data set can be described thus: Inhibition of AcrB in wild-type drug-resistant Escherichia coli […] assessed as potentiation of levofloxacin-induced antimicrobial activity by measuring levofloxacin MIC at 64 ug/ml by checkerboard titration method (reference value: 0.063 ug/ml).
The target is the same in data set [17]. The data set can be described thus: Inhibition of AcrB in wild-type drug-resistant Escherichia coli […] assessed as potentiation of chloramphenicol-induced antimicrobial activity by measuring chloramphenicol MIC at 128 ug/ml by checkerboard titration method (Rvb =16 ug/ml).
The subject of data set [18] is Escherichia coli. The experiment in a line: Induction of Escherichia coli outer membrane permeabilization assessed as increase in nitrocefin hydrolysis at 128 ug/ml by spectroscopic method. It counts as organism-based.

Molecules are shown by their SMILES.

For the molecule `COc1ccccc1CN1C(=O)c2cc3cccc(OC)c3cc2C1=O`, the MIC in [1] turned out to be 1020 µg/mL; in data set [3] it was 1020 µg/mL; in [5], 64 µg/mL; in data set [6] it was 16 µg/mL; in [7] it was 64 µg/mL; in data set [8] it was 0.0039 µg/mL. The MIC in data set [10] turned out to be 64 µg/mL; in data set [11], 1020 µg/mL; in data set [12] it was 64 µg/mL; in data set [13] it was 0.0019 µg/mL; in [14] it was 512 µg/mL; in [15], 64 µg/mL. Also, the MIC in [16] came out at 0.0019 µg/mL; in data set [17], 16 µg/mL. In addition, the Activity entry with Escherichia coli [2], in the data set on Escherichia coli [4], in the data set on Escherichia coli [9] and with Escherichia coli [18] was “Non-Toxic” in each case.
As for `CCCCCN1C(=O)c2cc3cccc(OC)c3cc2C1=O`, the MIC in data set [1] turned out to be 1020 µg/mL; in [3] it was 1020 µg/mL; in [5], 64 µg/mL; in data set [6], 16 µg/mL; in data set [7] it was 8 µg/mL; in data set [8] it was 0.063 µg/mL. Moreover, the MIC in data set [10] stood at 32 µg/mL; in data set [11], 1020 µg/mL; in [12] it was 64 µg/mL; in data set [13], 0.0313 µg/mL; in data set [14], 512 µg/mL; in data set [15], 32 µg/mL. Also, the MIC in data set [16] came to 0.0313 µg/mL; in data set [17] it was 4 µg/mL. In addition, the Activity result in the data set with Escherichia coli [2], with Escherichia coli [4], in the data set with Escherichia coli [9] and in the data set on Escherichia coli [18] was “Non-Toxic” throughout.
As to `COc1cccc2cc3c(cc12)C(=O)N(Cc1ccccc1)C3=O`, the MIC in data set [1] is 1020 µg/mL; in data set [3], 1020 µg/mL; in [5], 32 µg/mL; in [6], 16 µg/mL; in data set [7], 16 µg/mL; in [8] it was 0.063 µg/mL. In addition, the MIC in [10] came to 32 µg/mL; in [11] it was 1020 µg/mL; in [12], 32 µg/mL; in data set [13] it was 0.063 µg/mL; in data set [14], 512 µg/mL; in data set [15] it was 32 µg/mL. In addition, the results for the MIC in data set [16] and in data set [17] were 0.063 µg/mL and 8 µg/mL, respectively. The Activity entry in the data set on Escherichia coli [2], with Escherichia coli [4], in the data set on Escherichia coli [9] and with Escherichia coli [18] was “Non-Toxic” each time.

(Values after ChEMBL document CHEMBL4422685, “Design, synthesis and evaluation of a series of 5-methoxy-2,3-naphthalimide derivatives as AcrB inhibitors for the reversal of bacterial resistance” (Bioorg Med Chem Lett, 2019).)
